Data published in ChEMBL document CHEMBL1137143, “Synthesis of C8-linked pyrrolo[2,1-c][1,4]benzodiazepine-acridone/acridine hybrids as potential DNA-binding agents” (Bioorg Med Chem Lett, 2004).

Columns and labels:
[1] = tested on: Nucleic Acid; experiment: (§1) DNA-binding ability was determined by thermal denaturation method using calf thymus (CT) DNA; expressed as Delta Tm after 0 hr; format: functional; conditions: Bos taurus
Summary of the method: (§2)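 Thermal melting of CT-DNA, 100 µM, with ligand at 20 µM (1:5 PBD:DNA molar ratio) in 10 mM sodium phosphate + 1 mM EDTA, pH 7.00; incubated at 37 °C for 0 h or 18 h before melting. ΔTm taken relative to DNA alone, whose Tm is a mean of 10 separate determinations.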

[2] = tested on: Nucleic Acid; experiment: (§3) DNA-binding ability was determined by thermal denaturation method using calf thymus (CT) DNA; expressed as Delta Tm after 18 hr; format: functional; conditions: Bos taurus; summary of the method: as §2
[3] = species: Bos taurus; experiment: as §1; format: functional, organism-based; summary of the method: as §2
[4] = species: Bos taurus; experiment: as §3; format: functional, organism-based; summary of the method: as §2
[5] = tested on: A498; experiment: In vitro cytotoxicity was determined against A498 cell line; format: functional; conditions: Homo sapiens, read-out: LC50 (the source's name)
[6] = tested on: M14; experiment: In vitro cytotoxicity was determined against M14 cell line; format: functional; conditions: Homo sapiens, read-out: LC50 (the source's name)
[7] = tested on: UACC-62; experiment: In vitro cytotoxicity was determined against UACC-62 cell line; format: functional; conditions: Homo sapiens, read-out: LC50 (the source's name)
[8] = tested on: NCI-H23; experiment: In vitro cytotoxicity was determined against NCI-H23 cell line; format: functional; conditions: Homo sapiens, read-out: LC50 (the source's name)

Row | SMILES | ΔTm [1] | ΔTm [2] | ΔTm [3] | ΔTm [4] | CC50 [5] | CC50 [6] | CC50 [7] | CC50 [8]
1 | COc1cc2c(cc1OCCNC(=O)c1cccc3cc4ccccc4nc13)N=C[C@@H]1CCCN1C2=O | 3.1 °C | 5 °C | – | – | – | – | – | –
2 | COc1cc2c(cc1OCCNC(=O)c1cccc3c(O)c4ccccc4nc13)N=C[C@@H]1CCCN1C2=O | 4.7 °C | 5.7 °C | 4.7 °C | 5.7 °C | – | – | – | –
3 | COc1cc2c(cc1O)N=C[C@@H]1CCCN1C2=O | 0.4 °C | 0.7 °C | – | – | – | – | – | –
4 | COc1cc2c(cc1OCCCNC(=O)c1cccc3cc4ccccc4nc13)N=C[C@@H]1CCCN1C2=O | 5.9 °C | 7.7 °C | – | – | – | – | – | –
5 | COc1cc2c(cc1OCCCNC(=O)c1cccc3c(O)c4ccccc4nc13)N=C[C@@H]1CCCN1C2=O | 11 °C | 12.5 °C | – | – | 50 nM | < 10 nM | < 10 nM | 70 nM
